AHR activator – activates the human aryl hydrocarbon receptor | hit rate 2.5% among 320,000 | activation, % at 5 µM | AHR-responsive luciferase reporter cells, luminescence | P35869; in the data active = activation above about 47%
Target sequence (P35869 whole entry, looked up): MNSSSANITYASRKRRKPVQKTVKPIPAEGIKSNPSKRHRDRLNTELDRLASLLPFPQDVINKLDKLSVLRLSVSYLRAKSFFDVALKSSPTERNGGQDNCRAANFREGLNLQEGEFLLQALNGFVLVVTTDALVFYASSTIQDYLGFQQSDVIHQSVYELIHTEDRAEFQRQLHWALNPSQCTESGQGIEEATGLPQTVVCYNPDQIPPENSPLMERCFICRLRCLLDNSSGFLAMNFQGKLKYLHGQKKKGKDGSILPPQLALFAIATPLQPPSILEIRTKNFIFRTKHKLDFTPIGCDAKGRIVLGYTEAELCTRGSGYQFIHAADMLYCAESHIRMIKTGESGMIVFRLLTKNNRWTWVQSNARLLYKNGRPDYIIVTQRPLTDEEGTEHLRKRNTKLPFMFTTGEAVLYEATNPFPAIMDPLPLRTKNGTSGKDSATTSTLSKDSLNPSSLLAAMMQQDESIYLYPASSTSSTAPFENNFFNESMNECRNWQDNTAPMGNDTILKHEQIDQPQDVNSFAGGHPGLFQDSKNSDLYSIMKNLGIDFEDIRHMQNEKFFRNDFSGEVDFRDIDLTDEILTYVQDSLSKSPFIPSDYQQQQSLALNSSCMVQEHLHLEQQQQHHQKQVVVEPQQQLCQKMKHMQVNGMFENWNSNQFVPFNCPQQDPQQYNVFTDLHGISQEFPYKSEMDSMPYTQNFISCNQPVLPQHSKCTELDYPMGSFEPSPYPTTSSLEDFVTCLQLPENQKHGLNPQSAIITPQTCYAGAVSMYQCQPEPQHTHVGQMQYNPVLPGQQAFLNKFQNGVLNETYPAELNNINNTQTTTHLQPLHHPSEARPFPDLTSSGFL
FXIa inh 1536 – blocks human coagulation factor XIa protease activity; AID 798; purified FXIa, Boc-Glu-Ala-Arg-AMC fluorogenic substrate; hit rate 0.14% among 220,000; inhibition, % at 5 µM;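 active = inhibition of at least 40%; inactive = inhibition below 40%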;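 note: fluorescence of freed AMC excited at 355 nm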
thrombin 1536 – inhibitors of human thrombin; P00734; alpha-thrombin, Boc-VPR-AMC fluorogenic substrate cleavage; inhibition, % at 5 µM; hit rate 0.26% among 220,000; AID 1046;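 active = inhibition at or above 40%; inactive = inhibition below 40%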
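Material: human alpha-thrombin enzyme / Medium: pH 7.5 Tris (50 mM) with NaCl 150 mM, Tween 20 0.05% / Compound: single-point dosing at 5 µM, 0.2% DMSO / Incubation: enzyme reaction carried out at room temperature / Detection: AMC fluorescence, 355/460 nm / Read-out basis: percent inhibition scaled between no-compound controls and no-enzyme blanks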
hK5 inh – blocks human kallikrein 5 protease activity. hit rate 0.59% among 210,000. Q9Y337. inhibition, % at 5 µM. recombinant hK5, fluorogenic AMC substrate cleavage;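 active = inhibition of 40% or more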
FXIIa inh – blocks human coagulation factor XIIa protease activity; P00748; purified FXIIa, Boc-QGR-AMC fluorogenic substrate, 2 h; inhibition, % at 5 µM; hit rate 0.3% among 220,000; AID 800; in the data active = inhibition above about 40%
STAT3 activator – activators of IL-6 induced STAT3 signaling; U3A cells, IL-6 STAT3-luciferase reporter, luminescence; 100% = signal with IL-6 EC80 alone; activation (% of control), % at 5.6 µM; hit rate 0.91% among 190,000; AID 871;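 active = activation above the screen-wide mean of compound activation plus 3 SD, cut at about 130% in these data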
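Test system: Human STAT1-deficient U3A cells with stable STAT3-luciferase reporter | Also added: Interleukin-6, 33 ng/mL | Timing: Compound pre-incubation 1 h before IL-6, then 6 h stimulation at 37 °C | Technique: Luciferase reporter luminescence | Read-out: Percent of IL-6-only median luminescence | Benchmarks: IL-6-only wells as 100% reference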
Of the large screens only hits and unclear results are named; the others gave an inactive call. Rows were chosen to be rich in hits. Some 3.5% of all compounds tested hit in one or more screens of this group.

Cc1nc(C(F)(F)F)nc(Nc2ccc(Br)cc2)c1C#N	AHR activator 51.4
CCc1nc(SCC(=O)c2cccs2)c2oc3ccccc3c2n1	AHR activator 57
O=C1CC(c2ccc(S(=O)(=O)NC3CC3)cc2)CN1 (stereo unspecified)	none
COc1cc(C(=O)Nc2ccc3c(c2)OCCO3)ccc1OC(C)C	hK5 inh 63
CC(C)(C)C(=O)CSc1nc(N)cc(=O)[nH]1	none (no result: hK5 inh)
O=C(O)CCCC(=O)N1CCN(C(c2ccccc2)c2ccccc2)CC1	hK5 inh 52
O=C(Nc1ccc(Br)cc1)c1cccnc1N1CCCCC1	AHR activator 50
N#Cc1nc(COc2ccccc2)oc1NCCCn1ccnc1	AHR activator 79
Clc1ccccc1OCc1nc(-c2ccccn2)no1	hK5 inh 48
CC(Oc1ccccc1)C(=O)N=Nc1c(O)[nH]c2ccc([N+](=O)[O-])cc12 (stereo unspecified)	AHR activator 63
CCN(Cc1ccccc1)C(=O)c1cc(-c2ccc(OC)c(OC)c2)nc2ccccc12	AHR activator 69.4 (no result: FXIa inh 1536, thrombin 1536, hK5 inh, FXIIa inh, STAT3 activator)
COc1ccc(OC)c2c1sc(=NC(=O)C1CCCCC1)n2C	none (no result: STAT3 activator)
Cc1ccc(-c2cnc(NC(=O)c3cccc(Br)c3)s2)c(C)c1	none
O=C(Nc1nc2ccccc2n1Cc1ccc(Cl)cc1)c1ccco1	none
CC(=O)Nc1ccccc1-c1nc2ccc(C(=O)N3CCN(c4cccc(C)c4)C(C)C3)cc2[nH]c1=O (stereo unspecified)	hK5 inh 59.3
Cc1cc(C)c2c(N)c3cccc(C)c3nc2n1	AHR activator 69
COCCN(C(=O)c1cc(-c2ccco2)nc2ccccc12)c1c(N)n(Cc2ccccc2)c(=O)[nH]c1=O	none (no result: FXIa inh 1536, thrombin 1536, hK5 inh, FXIIa inh, STAT3 activator)
Fc1ccc(C2c3[nH]c4ccccc4c3CCN2CCCn2cccn2)cc1 (stereo unspecified)	none (no result: STAT3 activator)
CCc1c(C)sc(NC(=O)C2CC2c2ccccc2)c1C(N)=O (stereo unspecified)	STAT3 activator 134
CCCS(=O)(=O)N1CCCC(C(=O)N2CCCCC2)C1 (stereo unspecified)	none (no result: FXIa inh 1536, thrombin 1536, hK5 inh, FXIIa inh, STAT3 activator)
CS(=O)(=O)N1CCN(C(=O)c2c(F)cccc2F)CC1	none
Clc1cccc2sc(N3CCOCC3)nc12	none (no result: FXIa inh 1536, thrombin 1536, hK5 inh, FXIIa inh)
CCn1cc(CNCc2cn(C)nc2-c2ccc(C3CCCCC3)cc2)cn1	none (no result: AHR activator, hK5 inh)
Cc1ccc2nc(SCC(=O)Nc3ccc(C)c([N+](=O)[O-])c3)[nH]c2c1	AHR activator 86
COc1ccc(OC)c(NC2c3ncccc3C(=O)N2Cc2ccco2)c1 (stereo unspecified)	none
Cc1nonc1OC(C)CNCCNc1ccc([N+](=O)[O-])cc1 (stereo unspecified)	FXIIa inh 43 (no result: STAT3 activator)
COc1ccc(OC)c(S(=O)(=O)Nc2cccc3ccccc23)c1	none (no result: FXIa inh 1536, thrombin 1536, hK5 inh, FXIIa inh, STAT3 activator)
COCCNC(=O)c1c(N)n(CCCn2ccnc2)c2nc3ccccc3nc12	AHR activator 53
O=C(C[n+]1cc(Br)cc2ccccc21)c1ccc(Cl)cc1	AHR activator 73 (no result: FXIa inh 1536, thrombin 1536, hK5 inh, FXIIa inh, STAT3 activator)
COc1cccc2cc(-c3ccccc3)c(=O)oc12	none
CC(C)(C)c1nnc(NC(=O)COc2ccc3c(c2)OCO3)s1	AHR activator 60 (no result: FXIa inh 1536, thrombin 1536, hK5 inh, FXIIa inh, STAT3 activator)
CCOC(=O)CCCSc1nnc(CCCCCN2C(=O)c3cccc4cccc(c34)C2=O)o1	none
COC(=O)[C@@H](c1ccccc1)N(C)S(=O)(=O)c1cccc(S(=O)(=O)N(C)[C@@H](C(=O)OC)c2ccccc2)c1	none (no result: FXIa inh 1536, thrombin 1536, hK5 inh, FXIIa inh, STAT3 activator)
O=C(NCCc1ccc(Cl)cc1)C1CCN(c2cnccn2)CC1	none
O=C(O)c1ccccc1C(=O)Nc1ccccn1	none
CC(=O)c1c(NCc2ccccc2)nc(=O)n(-c2ccccc2)c1C	hK5 inh 70.0
Cc1ccc2nc3c(cc2c1)c(NC(=O)C1CCCO1)nn3CC(C)C (stereo unspecified)	none
Cc1cc(=O)c(C(=O)O)nn1-c1cccc(C(F)(F)F)c1	none (no result: FXIa inh 1536, thrombin 1536, hK5 inh, FXIIa inh, STAT3 activator)
COc1cccc(NC(=S)N(CCCN2CCCC2)Cc2ccco2)c1	thrombin 1536 95
CCS(=O)(=O)c1ccc(N=Nc2ccc(O)c3ncccc23)c(OC)c1	none (no result: AHR activator)
C(=N\Nc1nc(Nc2ccccc2)nc(Nc2ccccc2)n1)/c1ccncc1	none
NNC(=O)[C@@H]1C[C@@H]1c1ccccc1	none
COc1cccc(-c2cc(=O)c3cc(NC(C)=O)ccc3[nH]2)c1	none
O=C(O)Cc1sc(Nc2cccc3ccccc23)nc1-c1ccc(Cl)cc1	AHR activator 56 (no result: FXIa inh 1536, thrombin 1536, hK5 inh, FXIIa inh, STAT3 activator)
O=Cc1ccc(-n2nncc2-c2ccc([N+](=O)[O-])cc2)cc1	none
CCOc1ccccc1C(=O)NC(C)c1ccc(-n2ccnc2)cc1 (stereo unspecified)	AHR activator 65 (no result: FXIa inh 1536, thrombin 1536, hK5 inh, FXIIa inh, STAT3 activator)
O=C(c1cc2ccccc2oc1=O)N1CCN(Cc2ccc3c(c2)OCO3)CC1	none
CCN(CC)C(=O)CN1CCN(c2ncccn2)CC1	hK5 inh 64
FC(F)(F)c1cc(-c2ccco2)nc(NCc2ccco2)n1	none
CC(C)c1ccc(NC2CCCN(C(=O)CN3CCCC3=O)C2)cc1 (stereo unspecified)	none (no result: FXIa inh 1536, thrombin 1536, hK5 inh, FXIIa inh, STAT3 activator)
COc1cccc(COc2ccccc2C2Nc3ccc(Br)cc3C(=O)N2NC(=O)c2ccncc2)c1 (stereo unspecified)	AHR activator 52
Clc1ccccc1/C=N/NC1=Nc2cccc3cccc1c23	STAT3 activator 159
COc1cccc(/C=N/Nc2nnc(C)n2N)c1OCc1ccccc1Cl	AHR activator 57
C/C(=N\Nc1nc(Cl)c(Cl)cc1Cl)c1ccc(S(=O)(=O)NCc2ccco2)cc1	AHR activator 49.0
COc1cccc(/C=N/Nc2nc3ccccc3[nH]2)c1OC	none (no result: STAT3 activator)
Nc1nc(NCCCN2CCOCC2)nc(Nc2cccc(F)c2)c1[N+](=O)[O-]	none (no result: STAT3 activator)
O=[N+]([O-])c1ccc(O)c(C=Nc2cccc3ccccc23)c1	AHR activator 52 (no result: FXIa inh 1536, thrombin 1536, hK5 inh, FXIIa inh, STAT3 activator)
O=C(CC1Nc2ccccc2NC1=O)NCCc1ccccc1 (stereo unspecified)	AHR activator 49
CC(C)CC(C(=O)NCc1ccccn1)N1C(=O)c2ccccc2C1=O (stereo unspecified)	none
COCCn1c(SCC(=O)Nc2ccc(F)cc2F)nc2c([nH]c3ccccc32)c1=O	AHR activator 70.8 (no result: FXIa inh 1536, thrombin 1536, hK5 inh, FXIIa inh, STAT3 activator)
O/N=C(\c1ccc(Cl)cc1)c1ncc(C(F)(F)F)cc1Cl	AHR activator 79.0
O=C(C[n+]1cccc2ccccc21)c1ccc(Br)cc1	AHR activator 65 (no result: FXIa inh 1536, thrombin 1536, hK5 inh, FXIIa inh, STAT3 activator)
COc1ccc(OC)c(S(=O)(=O)Oc2ccc(N)c3ccccc23)c1	AHR activator 61.1 (no result: FXIa inh 1536, thrombin 1536, hK5 inh, FXIIa inh, STAT3 activator)
CC(=O)c1ccc(NC(=S)N2CCN(S(=O)(=O)c3ccc(F)cc3)CC2)cc1	none (no result: FXIa inh 1536, thrombin 1536, hK5 inh, FXIIa inh, STAT3 activator)
CCOC(=O)c1c(C)[nH]c(C)c1C(=O)COC(=O)c1ccc(Cl)c(S(=O)(=O)NCc2ccccc2)c1	none
COc1ccc(Br)cc1Cn1nnc(C(=O)Nc2ccc3c(c2)OCCO3)c1N	AHR activator 60 (no result: FXIa inh 1536, thrombin 1536, hK5 inh, FXIIa inh, STAT3 activator)
Cc1cc(=O)oc2cc(OCCCC[n+]3ccccc3)ccc12	none (no result: STAT3 activator)
